LMPTP inh = LMPTP (human) inhibition. AID 651560. 0.22% of 360,000 active. recombinant LMPTP-A, OMFP fluorogenic substrate, fluorescence intensity. inhibition, % at 20 µM;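 active = compounds that cut the enzyme signal by at least half of the control window in the single-dose screen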;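 also: plate controls were DMSO wells with enzyme plus substrate for no effect and substrate without enzyme for full effect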
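test system = LMPTP-A | amount = 0.625 nM LMPTP-A final | reagent = fluorogenic phosphatase substrate OMFP at 400 µM final | incubation = 50 min at room temperature | benchmarks = no-enzyme low control, uninhibited high control | medium = Bis-Tris pH 6.0, DTT, detergent | signal = fluorescence intensity of OMFP turnover product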
GRK2 aptamer HTS = blocks RNA aptamer binding to human GRK2 | 0.59% of 330,000 active | bead flow cytometry, FAM-aptamer displacement from GRK2 | inhibition of aptamer binding, % at 10 µM;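 active = inhibition of aptamer binding above 40%, roughly 3 SD of noise, on plates passing a quality check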;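 also: median bead fluorescence of bound FAM aptamer so fluorescent compounds give negative values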
DNMT1 inh = inhibitors of human DNMT1; P26358; DNMT1 molecular beacon, Hinp1I cleavage, fluorescence; inhibition (reported as % activation of signal), % at 10 µM; 0.83% of 360,000 active; in the data active = inhibition above about 50%
Target sequence (P26358 504-1616 limits assumed): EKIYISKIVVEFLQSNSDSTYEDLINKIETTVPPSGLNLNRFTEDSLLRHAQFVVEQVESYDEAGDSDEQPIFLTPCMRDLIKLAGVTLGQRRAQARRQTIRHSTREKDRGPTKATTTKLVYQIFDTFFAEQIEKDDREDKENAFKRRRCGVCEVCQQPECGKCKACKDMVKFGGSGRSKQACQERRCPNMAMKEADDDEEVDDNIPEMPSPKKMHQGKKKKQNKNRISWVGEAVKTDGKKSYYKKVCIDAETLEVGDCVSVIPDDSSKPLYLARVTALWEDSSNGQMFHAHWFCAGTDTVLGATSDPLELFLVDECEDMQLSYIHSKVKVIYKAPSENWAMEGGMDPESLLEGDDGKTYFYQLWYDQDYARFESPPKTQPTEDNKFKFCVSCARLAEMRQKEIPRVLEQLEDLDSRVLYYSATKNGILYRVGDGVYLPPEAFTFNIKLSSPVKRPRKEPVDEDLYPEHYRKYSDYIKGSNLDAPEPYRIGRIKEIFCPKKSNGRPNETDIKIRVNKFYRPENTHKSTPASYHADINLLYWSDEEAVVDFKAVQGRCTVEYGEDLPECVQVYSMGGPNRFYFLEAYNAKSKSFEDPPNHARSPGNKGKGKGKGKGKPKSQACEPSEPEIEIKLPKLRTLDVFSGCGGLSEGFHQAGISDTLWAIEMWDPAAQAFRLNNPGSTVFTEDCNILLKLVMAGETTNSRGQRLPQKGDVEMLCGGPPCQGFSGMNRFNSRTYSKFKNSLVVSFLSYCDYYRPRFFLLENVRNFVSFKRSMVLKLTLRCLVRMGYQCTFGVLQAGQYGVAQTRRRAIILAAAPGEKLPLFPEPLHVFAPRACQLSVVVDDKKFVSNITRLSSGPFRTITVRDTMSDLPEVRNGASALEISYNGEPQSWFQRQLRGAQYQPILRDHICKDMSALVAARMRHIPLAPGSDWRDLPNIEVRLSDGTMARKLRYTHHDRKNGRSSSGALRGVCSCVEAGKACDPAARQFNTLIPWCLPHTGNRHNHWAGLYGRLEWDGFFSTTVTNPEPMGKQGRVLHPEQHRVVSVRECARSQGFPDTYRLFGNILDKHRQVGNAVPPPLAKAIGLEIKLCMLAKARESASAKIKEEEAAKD
STEP inh = blocks human striatal-enriched tyrosine phosphatase. P54829. recombinant STEP, OMFP fluorogenic substrate, fluorescence. inhibition, % at 20 µM. 0.25% of 360,000 active;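 active = inhibition at 20 µM, scaled per plate between control wells, above about 37%, limit read from the data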;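 also: 0% = DMSO with enzyme and substrate and 100% = substrate only without enzyme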
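medium = Bis-Tris buffer pH 6.0, 2.5 mM DTT, 0.005% Tween 20 | test system = STEP (striatal-enriched tyrosine phosphatase) enzyme, cell-free | measure = normalized % inhibition | compound dosing = 20 µM, 1% DMSO | also added = 25 µM OMFP | schedule = reaction 20 min, ambient temperature | measured by = fluorescence read at 480 nm ex / 540 nm em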
SUMO1 PPI mod = alters human SUMO1 binding to SIM partners; SUMO1 binding to a labelled peptide, TR-FRET, 1 h; inhibition, % at 20 µM; 0.33% of 360,000 active; AID 602429; in the data active = inhibition above about 37%
Scp-1 inhibitor = Scp-1 (human) phosphatase inhibition. 0.88% of 340,000 active. Recombinant Scp1, phosphopeptide, malachite green phosphate absorbance. AID 493091. inhibition, % at 20 µM;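 active = inhibition above about 50% at 20 µM, limit read from the data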;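 also: plate controls were DMSO wells with enzyme for no effect and wells lacking enzyme for full effect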
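Test system: SCP-1 catalytic domain; Buffer or medium: Acidic Tris acetate buffer with magnesium and detergent; Also added: Phosphorylated 17-residue peptide substrate; Compound: single 20 µM dose, 1% DMSO; Schedule: enzyme reaction 45 min at room temperature, colour 5 min, stabilisation 30 min; Signal: Phosphate-binding colour reagent, absorbance read at 630 nm.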
Scp-1 conf = Scp-1 (human) inhibition, single-dose confirmed; shares compounds with Scp-1 inhibitor; AID 540281; recombinant SCP-1 catalytic domain, phosphate release, malachite green absorbance; inhibition, % at 20 µM; 61% of 2,500 active;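 also: plate controls were DMSO with enzyme for no effect and buffer wells lacking enzyme for full effect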
MG interference = counter-screen for Scp-1 inhibitors: colorimetric interference. shares compounds with Scp-1 inhibitor. Colorimetric interference counterscreen, malachite green absorbance 630 nm. apparent inhibition (interference), % at 20 µM. 2,500 tested, under 10 active;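 also: compounds added after enzyme reaction finished so only phosphate colour detection is probed; plate controls were DMSO wells with completed Scp-1 reaction for no effect and substrate wells lacking enzyme for full effect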
Scp-1 Tm shift = Scp-1 (human) binding by thermal shift; Recombinant SCP1, Sypro Orange thermal shift Tm; thermal shift relative to vanadate control, % at 40 µM; shares compounds with Scp-1 inhibitor; 25% of 1,500 active;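 active = substances whose mean melting-temperature shift, as a percentage of the reference inhibitor's shift, reaches about 5.3%, limit read from the data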;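 also: 0% = Tm of DMSO wells and 100% = Tm with sodium orthovanadate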
Active calls of the source: *; . = not tested or not shown. Hits are enriched below; roughly 2.1% of the tested compounds scored in any of these assays.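 The calls were made as follows, unless noted: active = inhibition of at least 30% at 20 µM; inactive = the rest.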

SMILES	LMPTP inh	GRK2 aptamer HTS	DNMT1 inh	STEP inh	SUMO1 PPI mod	Scp-1 inhibitor	Scp-1 conf	MG interference	others
O=C(CSc1ccc2nnc(-c3ccccc3)n2n1)NCc1ccco1	0	4	2	11	3	55*	17	-24
Nc1cc2c(cc1[N+](=O)[O-])OCO2	19	13	24	4	-11	58*	58*	-5	Scp-1 Tm shift=4
Cn1c(SCC(=O)NCc2ccco2)nnc1-c1ccc(S(=O)(=O)N2CCOCC2)cc1	0	7	13	2	5	65*	49*	-17	Scp-1 Tm shift=-4
COc1cc2cnc(-c3ccccc3)c(-c3cc(OC)c(OC)c(OC)c3)c2cc1OC	0	0	3	-1	2	61*	37*	0	Scp-1 Tm shift=-8
O=C(Nc1ccc(Br)cc1Cl)c1cnccn1	0	14	48	2	7	68*	55*	-23	Scp-1 Tm shift=8.8*
CCN(CC)S(=O)(=O)c1cc(NC(=O)C2CC(=O)N(Cc3ccccc3)C2)ccc1Cl (stereo not drawn)	-7	0	-4	5	-22	-13	-22	-17
CCn1c(SCC(=O)NCc2ccco2)nc2ccccc2c1=O	0	8	0	3	1	2	.	.
CCOc1ccc(C(=O)Nc2cccc(-c3cc4ccccc4oc3=O)c2)cc1[N+](=O)[O-]	2	1	-1	9	-5	93*	28	-11
Cc1ccc(OCC(=O)c2cc(C)c(C)cc2C)c([N+](=O)[O-])n1	1	1	-3	3	1	14	.	.
O=C(Cn1c(=O)cnc2ccccc21)Nc1ccccc1N1CCOCC1	0	2	0	-1	-2	-2	.	.
CCn1c(C)[n+](Cc2ccccc2)c2ccc(C(=O)OC)cc21	1	0	4	-3	0	102*	53*	-6	Scp-1 Tm shift=-4
CCCc1nc2sc3c(SCC(=O)NCc4ccco4)ncnc3c2c2c1CCC2	4	5	91*	21	7	82*	59*	-18	Scp-1 Tm shift=2
CCOc1ccc(C(=O)N/N=C/c2cc(Cl)ccc2[N+](=O)[O-])cc1	24	0	15	38	-11	103*	48*	-17	Scp-1 Tm shift=2
C[C@@H]1COC(=O)[C@H](NC(=O)OCC2c3ccccc3-c3ccccc32)C/C=C\C[C@@H](CC(=O)N[C@@H](CO)Cc2ccccc2)C(=O)N1	-1	4	11	0	-3	-5	.	.
COc1ccccc1C(=O)NCC(=O)OC(C)C(=O)N1CCOCC1 (stereo not drawn)	0	0	-2	-1	1	60*	5	-1
Cc1cccnc1NC(=O)c1cccc(S(=O)(=O)NCc2ccccc2)c1	0	0	1	1	2	-1	.	.
COc1cccc2c1oc1c(SCc3nc4ccccc4[nH]3)nc(C)nc12	2	0	-2	1	-16	-3	.	.
COc1cccc(C(=O)NCCS(=O)(=O)NC2CCCC2)c1	0	2	0	-1	5	-2	.	.
CCOC(=O)C(Cc1c[nH]c2cc([N+](=O)[O-])ccc12)(NC(C)=O)C(=O)OCC	-3	.	-1	0	-30	-5	.	.
CCCC(=O)Nc1ccc2c(c1)nc(CCN1CCC(C)CC1)n2C	0	.	4	-3	6	.	.	.
Cc1cc(C)c2oc(-c3ccc(C)c(NC(=S)NC(=O)/C=C/c4ccco4)c3)nc2c1	2	0	-9	1	16	-7	.	.
COc1ccccc1NC(=O)C(=N\O)/C(C)=N/O	5	0	41	25	7	75*	30*	-15	Scp-1 Tm shift=-2
Nc1c2c(nc3ccccc13)CSCC2	1	2	3	4	-1	-10	.	.
CC(OC(=O)c1ccc(NC(=O)CC#N)cc1)C(=O)Nc1nc(-c2ccccc2)cs1 (stereo not drawn)	4	0	-28	-2	6	-7	.	.
Cc1nnc(SCC2=C(C(=O)O)N3C(=O)C(NC(=O)Cn4nc(C(F)F)cc4C)C3SC2)s1 (stereo not drawn)	-1	11	27	6	11	70*	52*	-22	Scp-1 Tm shift=3
SMILES	LMPTP inh	GRK2 aptamer HTS	DNMT1 inh	STEP inh	SUMO1 PPI mod	Scp-1 inhibitor	Scp-1 conf	MG interference	others
CCOc1ccccc1N(CC)C(=O)c1nn(C)c2c1CSc1ccccc1-2	3	3	-3	6	4	0	.	.
O=C(c1cccnc1)N1CCC(Oc2ccc(C(=O)N3CCCCO3)cc2)CC1	0	7	0	2	17	69*	-11	-4
CC(C)[C@@H](C(=O)N1CCNCC1)n1cc(CCO)nn1	-4	4	-6	-1	3	7	.	.
O=C(COC(=O)c1cc(-c2ccccc2Cl)nc2ccccc12)Nc1ncc(C(F)(F)F)cc1Cl	2	5	24	3	5	50*	36*	-8	Scp-1 Tm shift=-10
CCn1c(=O)c(=O)[nH]c2cc(C(=O)NCc3ccc(F)cc3)ccc21	1	0	2	1	2	-4	-3	-5
CCCCCc1ccnc(CC(=O)c2ccc(OC)cc2)c1	-1	.	0	0	-3	94*	-18	-19
CS(=O)(=O)N(CC(=O)N1CCCC1)c1cccc(C(F)(F)F)c1	-1	.	0	-2	14	.	.	.
Cc1ccc(OCCSc2nc3ccccc3n2CC(=O)O)cc1	-1	4	3	4	4	-7	.	.
COc1ccc(Cl)cc1NC(=O)CCN1C(=O)C2C3C=CC(C4CC34)C2C1=O (stereo not drawn)	1	13	0	0	3	-24	.	.
CCOC(=O)C1(Cc2cccc(F)c2)CCN(CC2CC2)CC1	0	12	-4	-3	-1	6	.	.
Cc1ccccc1-c1cc2nc(NCCc3ccncc3)n(C)c(=O)c2s1	4	.	-7	-1	-6	.	.	.
Cc1ccc(C(=O)N/C(=C\c2ccco2)C(=O)NCCN2CCOCC2)cc1	-2	3	0	-1	-4	75*	-18	-16
COc1cc(NCCCn2ccc(NC(=O)OCc3ccccc3)nc2=O)cc(OC)c1OC	-1	.	-23	-1	-1	-11	-7	-8
COc1ccccc1NC(=O)/C(N=Nc1ccc(C)c(S(=O)(=O)Nc2ccccc2Cl)c1)=C(\C)O	1	0	-6	0	2	50*	-25	-28
